Tests used:
Mus musculus [1] = assay: Toxicity in female CDF1 mouse allografted with mouse P388 cells assessed as survivors on day 5 at 25 mg/kg, ip using hydroxypropylcellulose suspension; assay type: organism-based; parameters: dose 25 mg/kg, route intraperitoneal; details: in vivo
Procedure, shortened: (§1)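 Female CDF1 mice were inoculated ip with P388 leukemia ascitic fluid. Test agent was suspended in hydroxypropylcellulose (Flucel) and given ip as nine daily doses, starting 24 h after tumor inoculation. Survivors were counted on day 5 as the toxicity read-out.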

P388 [2] = assay: Antileukemic activity against mouse P388 cells allografted in male CDF1 mouse assessed as change in body weight at 25 mg/kg, ip using hydroxypropylcellulose suspension total 9 daily doses started 24 hrs after tumor inoculation; assay type: functional; details: route intraperitoneal
Procedure, shortened: (§2)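 Male CDF1 mice were inoculated ip with P388 ascitic fluid. Compound was given ip as a Flucel (hydroxypropylcellulose) suspension, nine daily doses from 24 h after inoculation. Animal weight difference (T − C, g) was recorded on the fifth day.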

P388 [3] = assay: Antileukemic activity against mouse P388 cells allografted in female CDF1 mouse assessed as tumor growth inhibition at 50 mg/kg, ip using hydroxypropylcellulose suspension total 9 daily doses started 24 hrs after tumor inoculation; assay type: functional; details: route intraperitoneal
Procedure, shortened: (§3)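 P388 ascitic fluid was inoculated ip into female CDF1 mice. Dosing was ip in a Flucel (hydroxypropylcellulose) suspension, given daily for nine doses beginning 24 h post-inoculation. Activity was median survival time expressed as % T/C, with % T/C > 125 taken as significant.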

P388 [4] = assay: Antileukemic activity against mouse P388 cells allografted in male CDF1 mouse assessed as change in body weight at 12.5 mg/kg, ip using hydroxypropylcellulose suspension total 9 daily doses started 24 hrs after tumor inoculation; assay type: functional; details: route intraperitoneal; procedure, shortened: as §2
Mus musculus [5] = assay: Toxicity in female CDF1 mouse allografted with mouse P388 cells assessed as survivors on day 5 at 200 mg/kg, ip using hydroxypropylcellulose suspension; assay type: organism-based; parameters: dose 200 mg/kg, route intraperitoneal; details: in vivo; procedure, shortened: as §1
Mus musculus [6] = assay: Toxicity in male CDF1 mouse allografted with mouse P388 cells assessed as survivors on day 5 at 25 mg/kg, ip using hydroxypropylcellulose suspension; assay type: organism-based; parameters: dose 25 mg/kg, route intraperitoneal; details: in vivo
Procedure, shortened: (§4)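 Male CDF1 mice received an ip inoculation of P388 leukemia ascitic fluid. Dosing was ip in a hydroxypropylcellulose (Flucel) suspension, once daily for nine days, beginning 24 h after tumor implantation. Toxicity was scored as survivors recorded on the fifth day.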

P388 [7] = assay: Antileukemic activity against mouse P388 cells allografted in male CDF1 mouse assessed as tumor growth inhibition at 25 mg/kg, ip using hydroxypropylcellulose suspension total 9 daily doses started 24 hrs after tumor inoculation; assay type: functional; details: route intraperitoneal
Procedure, shortened: (§5)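 Male CDF1 mice received P388 ascitic fluid ip, then ip doses in Flucel (hydroxypropylcellulose) suspension, nine daily, beginning 24 h after inoculation. Efficacy was median survival time as % T/C; values > 125 were considered significant.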

P388 [8] = assay: Antileukemic activity against mouse P388 cells allografted in female CDF1 mouse assessed as tumor growth inhibition at 25 mg/kg, ip using hydroxypropylcellulose suspension total 9 daily doses started 24 hrs after tumor inoculation; assay type: functional; details: route intraperitoneal; procedure, shortened: as §3
Mus musculus [9] = assay: Toxicity in female CDF1 mouse allografted with mouse P388 cells assessed as survivors on day 5 at 50 mg/kg, ip using hydroxypropylcellulose suspension; assay type: organism-based; parameters: dose 50 mg/kg, route intraperitoneal; details: in vivo; procedure, shortened: as §1
P388 [10] = assay: Antileukemic activity against mouse P388 cells allografted in female CDF1 mouse assessed as tumor growth inhibition at 100 mg/kg, ip using hydroxypropylcellulose suspension total 9 daily doses started 24 hrs after tumor inoculation; assay type: functional; details: route intraperitoneal; procedure, shortened: as §3
P388 [11] = assay: Antileukemic activity against mouse P388 cells allografted in female CDF1 mouse assessed as change in body weight at 100 mg/kg, ip using hydroxypropylcellulose suspension total 9 daily doses started 24 hrs after tumor inoculation; assay type: functional; details: route intraperitoneal
Procedure, shortened: (§6)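 Female CDF1 mice got P388 ascitic fluid ip. Test agent was given ip as a Flucel (hydroxypropylcellulose) suspension, nine daily doses starting 24 h after tumor inoculation. Read-out was the treated minus control animal weight difference (T − C, g), recorded on day 5.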

P388 [12] = assay: Antileukemic activity against mouse P388 cells allografted in female CDF1 mouse assessed as tumor growth inhibition at 200 mg/kg, ip using hydroxypropylcellulose suspension total 9 daily doses started 24 hrs after tumor inoculation; assay type: functional; details: route intraperitoneal; procedure, shortened: as §3
P388 [13] = assay: Antileukemic activity against mouse P388 cells allografted in female CDF1 mouse assessed as change in body weight at 50 mg/kg, ip using hydroxypropylcellulose suspension total 9 daily doses started 24 hrs after tumor inoculation; assay type: functional; details: route intraperitoneal; procedure, shortened: as §6
P388 [14] = assay: Antileukemic activity against mouse P388 cells allografted in female CDF1 mouse assessed as change in body weight at 25 mg/kg, ip using hydroxypropylcellulose suspension total 9 daily doses started 24 hrs after tumor inoculation; assay type: functional; details: route intraperitoneal; procedure, shortened: as §6
P388 [15] = assay: Antileukemic activity against mouse P388 cells allografted in male CDF1 mouse assessed as tumor growth inhibition at 12.5 mg/kg, ip using hydroxypropylcellulose suspension total 9 daily doses started 24 hrs after tumor inoculation; assay type: functional; details: route intraperitoneal; procedure, shortened: as §5
P388 [16] = assay: Antileukemic activity against mouse P388 cells allografted in female CDF1 mouse assessed as change in body weight at 200 mg/kg, ip using hydroxypropylcellulose suspension total 9 daily doses started 24 hrs after tumor inoculation; assay type: functional; details: route intraperitoneal; procedure, shortened: as §6
P388 [17] = assay: Antileukemic activity against mouse P388 cells allografted in female CDF1 mouse assessed as change in body weight at 6.25 mg/kg, ip using hydroxypropylcellulose suspension total 9 daily doses started 24 hrs after tumor inoculation; assay type: functional; details: route intraperitoneal; procedure, shortened: as §6
Mus musculus [18] = assay: Toxicity in male CDF1 mouse allografted with mouse P388 cells assessed as survivors on day 5 at 12.5 mg/kg, ip using hydroxypropylcellulose suspension; assay type: organism-based; parameters: dose 12.5 mg/kg, route intraperitoneal; details: in vivo; procedure, shortened: as §4
Mus musculus [19] = assay: Toxicity in male CDF1 mouse allografted with mouse P388 cells assessed as survivors on day 5 at 50 mg/kg, ip using hydroxypropylcellulose suspension; assay type: organism-based; parameters: dose 50 mg/kg, route intraperitoneal; details: in vivo; procedure, shortened: as §4
P388 [20] = assay: Antileukemic activity against mouse P388 cells allografted in male CDF1 mouse assessed as tumor growth inhibition at 50 mg/kg, ip using hydroxypropylcellulose suspension total 9 daily doses started 24 hrs after tumor inoculation; assay type: functional; details: route intraperitoneal; procedure, shortened: as §5
P388 [21] = assay: Antileukemic activity against mouse P388 cells allografted in male CDF1 mouse assessed as change in body weight at 50 mg/kg, ip using hydroxypropylcellulose suspension total 9 daily doses started 24 hrs after tumor inoculation; assay type: functional; details: route intraperitoneal; procedure, shortened: as §2
Mus musculus [22] = assay: Toxicity in male CDF1 mouse allografted with mouse P388 cells assessed as survivors on day 5 at 50 mg/kg, ip using saline as vehicle; assay type: organism-based; parameters: dose 50 mg/kg, route intraperitoneal; details: in vivo
Procedure, shortened: (§7)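 P388 leukemia ascitic fluid was implanted ip into male CDF1 mice. Compound was given ip in saline vehicle as nine daily doses, starting 24 h post-inoculation. Survivor counts were taken on day 5.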

P388 [23] = assay: Antileukemic activity against mouse P388 cells allografted in male CDF1 mouse assessed as change in body weight at 25 mg/kg, ip using saline as vehicle total 9 daily doses started 24 hrs after tumor inoculation; assay type: functional; details: route intraperitoneal
Procedure, shortened: (§8)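 In male CDF1 mice bearing ip-inoculated P388 ascitic fluid, drug was given ip in saline vehicle, once daily for nine doses starting 24 h after inoculation. Body weight difference, treated minus control (g), was recorded on day 5.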

Mus musculus [24] = assay: Toxicity in male CDF1 mouse allografted with mouse P388 cells assessed as survivors on day 5 at 12.5 mg/kg, ip using saline as vehicle; assay type: organism-based; parameters: dose 12.5 mg/kg, route intraperitoneal; details: in vivo; procedure, shortened: as §7
Mus musculus [25] = assay: Toxicity in male CDF1 mouse allografted with mouse P388 cells assessed as survivors on day 5 at 25 mg/kg, ip using saline as vehicle; assay type: organism-based; parameters: dose 25 mg/kg, route intraperitoneal; details: in vivo; procedure, shortened: as §7
P388 [26] = assay: Antileukemic activity against mouse P388 cells allografted in male CDF1 mouse assessed as tumor growth inhibition at 12.5 mg/kg, ip using saline as vehicle total 9 daily doses started 24 hrs after tumor inoculation; assay type: functional; details: route intraperitoneal
Procedure, shortened: (§9)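 P388 ascitic fluid was given ip to male CDF1 mice. Treatment was ip in saline, nine daily doses from 24 h post-inoculation. Median survival time was expressed as % T/C, and % T/C > 125 was considered significant.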

P388 [27] = assay: Antileukemic activity against mouse P388 cells allografted in male CDF1 mouse assessed as change in body weight at 50 mg/kg, ip using saline as vehicle total 9 daily doses started 24 hrs after tumor inoculation; assay type: functional; details: route intraperitoneal; procedure, shortened: as §8
P388 [28] = assay: Antileukemic activity against mouse P388 cells allografted in male CDF1 mouse assessed as change in body weight at 12.5 mg/kg, ip using saline as vehicle total 9 daily doses started 24 hrs after tumor inoculation; assay type: functional; details: route intraperitoneal; procedure, shortened: as §8
P388 [29] = assay: Antileukemic activity against mouse P388 cells allografted in male CDF1 mouse assessed as tumor growth inhibition at 25 mg/kg, ip using saline as vehicle total 9 daily doses started 24 hrs after tumor inoculation; assay type: functional; details: route intraperitoneal; procedure, shortened: as §9
P388 [30] = assay: Antileukemic activity against mouse P388 cells allografted in male CDF1 mouse assessed as tumor growth inhibition at 50 mg/kg, ip using saline as vehicle total 9 daily doses started 24 hrs after tumor inoculation; assay type: functional; details: route intraperitoneal; procedure, shortened: as §9

| Compound | Activity (P388 [2]) [g] | Activity (P388 [4]) [g] | Activity (Mus musculus [6]) | T/C (P388 [7]) [%] | T/C (P388 [15]) [%] | Activity (Mus musculus [18]) | T/C (P388 [20]) [%] | Activity (P388 [21]) [g] | also measured |
| --- | --- | --- | --- | --- | --- | --- | --- | --- | --- |
| CNC(=O)OCc1c(COC(=O)NC)c(C)n(-c2ccccc2)c1C | -1.7 | -1.3 | Non-toxic | 148 | 145 |  |  |  | Activity (Mus musculus [1]): Non-toxic; T/C (P388 [3]): <50%; Activity (Mus musculus [5]): Toxic; T/C (P388 [8]): 127%; Activity (Mus musculus [9]): Non-toxic; T/C (P388 [10]): <50%; Activity (P388 [11]): -2.1 g; T/C (P388 [12]): <50%; Activity (P388 [13]): -2 g; Activity (P388 [14]): -1.6 g; Activity (P388 [16]): -1.5 g; Activity (P388 [17]): -2.1 g |
| CNC(=O)OCc1c(COC(=O)NC)c(C)n(-c2ccc(C)cc2)c1C | -2.3 | -2.5 | Non-toxic | 136 | 142 | Non-toxic | 133 | -2.6 | Activity (Mus musculus [19]): Non-toxic |
| CNC(=O)OCc1c(COC(=O)NC)c(C)n(-c2ccc(Cl)c(Cl)c2)c1C |  |  |  |  |  |  |  |  | Activity (Mus musculus [22]): Non-toxic; Activity (P388 [23]): -2.9 g; Activity (Mus musculus [24]): Non-toxic; Activity (Mus musculus [25]): Non-toxic; T/C (P388 [26]): 160%; Activity (P388 [27]): -2.6 g; Activity (P388 [28]): -1.5 g; T/C (P388 [29]): 148%; T/C (P388 [30]): 84% |
| CCOc1ccc(-n2c(C)c(COC(=O)NC)c(COC(=O)NC)c2C)cc1 | -3.4 | -3 | Non-toxic | 150 | 152 | Non-toxic | 90 | -3.8 |  |
| CCCCc1ccc(-n2c(C)c(COC(=O)NC)c(COC(=O)NC)c2C)cc1 | -4.1 | -3.1 | Non-toxic | 152 | 190 | Non-toxic | 65 | -4.9 |  |
| CNC(=O)OCc1c(COC(=O)NC)c(C)n(-c2ccc(Br)cc2)c1C | -3.9 | -2 | Non-toxic | 142 | 152 | Non-toxic | 88 | -4.9 |  |
